Measured values reported in ChEMBL document CHEMBL1773005, “The antibacterial ent-eusynstyelamide B and eusynstyelamides D, E, and F from the Arctic bryozoan Tegella cf. spitzbergensis” (J Nat Prod, 2011).
pIC50: −log10 of the molar value. In brackets after ≈: the same amount, converted by molar mass.

Key:
Escherichia coli = assay: Antibacterial activity against Escherichia coli ATCC 25922 after 24 hrs by microtiter plate assay; assay type: functional; conditions: ATCC 25922, 24 h
Procedure, shortened: (§1)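 Log-phase cultures grown at 37 C in Mueller Hinton broth, diluted to about 5 × 10^5 cells per well, then mixed 1:1 with compound dissolved in water. Growth followed by continuous optical density reading. MIC taken as the lowest concentration giving no OD change after 24 h at 37 C. Tested in duplicate over 2–100 μg/mL; cecropin B (25 μM) served as positive control.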

[1] = test system: Corynebacterium glutamicum; assay: Antibacterial activity against Corynebacterium glutamicum ATTC 13032 after 24 hrs by microtiter plate assay; assay type: functional; conditions: ATTC 13032, 24 h; procedure, shortened: as §1
Candida albicans = assay: Antifungal activity against Candida albicans ATCC 10231 after 48 hrs by microscopy; assay type: functional; conditions: ATCC 10231, 48 h
Procedure, shortened: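 Yeast grown on potato dextrose agar with 2% glucose at room temperature, suspended in potato dextrose broth and counted in a Bürker chamber. Spores at 2 × 10^5/mL final were mixed with compounds dissolved in water and incubated at 37 C. MIC was the lowest concentration with no visible growth at 48 h, scored microscopically. Duplicates over 2–100 μg/mL; cecropin B (6.25 μM) as positive control.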

Staphylococcus aureus [2] = assay: Antibacterial activity against methicillin-resistant Staphylococcus aureus ATCC 33591 after 24 hrs by microtiter plate assay; assay type: functional; conditions: ATCC 33591, 24 h
Procedure, shortened: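 Log-phase bacteria at about 5 × 10^5 cells per well in Mueller Hinton broth, 37 C, were mixed with compounds dissolved in water, 2–100 μg/mL, in duplicate. Optical density was monitored continuously. MIC was taken as the lowest concentration giving no change in optical density after 24 h. Cecropin B (25 μM) served as positive control.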

Pseudomonas aeruginosa = assay: Antibacterial activity against Pseudomonas aeruginosa ATTC 27853 after 24 hrs by microtiter plate assay; assay type: functional; conditions: ATTC 27853, 24 h; procedure, shortened: as §1
Staphylococcus aureus [3] = assay: Antibacterial activity against Staphylococcus aureus ATTC 9144 after 24 hrs by microtiter plate assay; assay type: functional; conditions: ATTC 9144, 24 h; procedure, shortened: as §1
A2058 = assay: Anticancer activity against human A2058 cells after 72 hrs by CellTiter-96 cell viability assay; assay type: functional, cell-based; conditions: A2058, 72 h
Procedure, shortened: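 A-2058 melanoma cells in exponential growth were seeded, incubated 24 h at 37 C, then exposed to compounds for 72 h. Viability was read by CellTiter96 reagent, 1 h colour development, absorbance at 485 nm. Duplicates over 2–100 μg/mL; IC50 determined.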

| SMILES | MIC (Escherichia coli) [µg/mL] | MIC [1] [µg/mL] | MIC (Candida albicans) [µg/mL] | MIC (Staphylococcus aureus [2]) [µg/mL] | MIC (Pseudomonas aeruginosa) [µg/mL] | MIC (Staphylococcus aureus [3]) [µg/mL] | pIC50 (A2058) |
| --- | --- | --- | --- | --- | --- | --- | --- |
| N=C(N)NCCCCNC(=O)[C@@]1(O)[C@H](c2c[nH]c3cc(Br)ccc23)[C@@](O)(Cc2c[nH]c3cc(Br)ccc23)C(=O)N1CCCCN [EUSYNSTYELAMIDE F] | 12.5 (≈ 16.7 µM) | 6.25 (≈ 8.37 µM) | 50 (≈ 67 µM) | > 50 | 12.5 (≈ 16.7 µM) | 6.25 (≈ 8.37 µM) |  |
| NCCCCNC(=O)[C@@]1(O)[C@H](c2c[nH]c3cc(Br)ccc23)[C@@](O)(Cc2c[nH]c3cc(Br)ccc23)C(=O)N1CCCCN [EUSYNSTYELAMIDE D] | 12.5 (≈ 17.7 µM) | 12.5 (≈ 17.7 µM) | 50 (≈ 71 µM) | 20 (≈ 28.4 µM) | 25 (≈ 35.5 µM) | 12.5 (≈ 17.7 µM) | 4.24 |
| N=C(N)NCCCCN1C(=O)[C@](O)(Cc2c[nH]c3cc(Br)ccc23)[C@@H](c2c[nH]c3cc(Br)ccc23)[C@]1(O)C(=O)NCCCCN [EUSYNSTYELAMIDE E] | 12.5 (≈ 16.7 µM) | 12.5 (≈ 16.7 µM) | 100 (≈ 134 µM) | 20 (≈ 26.8 µM) | 25 (≈ 33.5 µM) | 12.5 (≈ 16.7 µM) | 3.94 |
